Test results as given in ChEMBL document CHEMBL1165856, “Naftifine-analogues as anti-Trypanosoma cruzi agents” (Eur J Med Chem, 2010).
Converted amounts (≈) assume the structure as drawn. “And” between values parts separate entries of the source, which are not always exact repeats. Equal entries are not always repeated.

Assays:
[1] = system: Aspergillus flavus; test: Antifungal activity against Aspergillus flavus ATCC 9170 after 48 hrs; assay type: functional; conditions: ATCC 9170, 48 h
Outline: (§1)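 Aspergillus spp. were tested by CLSI M38-A broth microdilution in RPMI 1640 with MOPS at pH 7.0. Spore inoculum is 10³ CFU/mL, with two-fold compound dilutions and final DMSO ≤1%. Incubated at 35 °C in a moist, dark chamber. MIC is read visually as total growth inhibition, at a time set by growth of the control fungus.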

[2] = system: Trichophyton mentagrophytes; test: Antifungal activity against Trichophyton mentagrophytes ATCC 9972 after 48 hrs; assay type: functional; conditions: ATCC 9972, 48 h
Outline: (§2)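 Dermatophytes were tested by CLSI M38-A microdilution in MOPS-buffered RPMI 1640 at pH 7.0. Inoculum is 10³ CFU/mL, with two-fold serial compound dilutions and final DMSO ≤1%. Trays are kept at 28–30 °C in a moist, dark chamber. MIC is the lowest concentration with total growth inhibition, read visually when control growth allows.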

[3] = system: Aspergillus fumigatus; test: Antifungal activity against Aspergillus fumigatus ATCC 26934 after 48 hrs; assay type: functional; conditions: ATCC 26934, 48 h; outline: as §1
[4] = system: Aspergillus niger; test: Antifungal activity against Aspergillus niger ATCC 9029 after 48 hrs; assay type: functional; conditions: ATCC 9029, 48 h; outline: as §1
[5] = Cytotoxicity against mouse J774 cells after 48 hrs by MTT assay; assay type: cell-based; conditions: read-out: ID50
Outline: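 J-774 macrophages were seeded at 1 × 10⁵ cells/well in RPMI 1640 with 20% heat-inactivated FCS and left to attach for 48 h at 37 °C in 5% CO₂. Cells were then exposed to compounds for 48 h. MTT was added at 0.4 mg/mL final, formazan was dissolved in DMSO, and A595 was read. ID50 is the concentration cutting control absorbance by 50%, averaged over three experiments.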

[6] = Selectivity index, ratio of ID50 for mouse J774 cells to ID50 for Trypanosoma cruzi Tulahuen 2; assay type: toxicity, cell-based; conditions: J774 cells versus Trypanosoma cruzi Tulahuen 2
Outline: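 Selectivity index is the ID50 in J-774 macrophages (48 h MTT) divided by the ID50 against Tulahuen 2 epimastigotes (day-5 A600 growth).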

[7] = system: Trypanosoma cruzi; test: Antitrypanosomal activity against Trypanosoma cruzi CL Brener; assay type: functional; conditions: read-out: ID50 (the source's name)
Outline: (§3)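 Epimastigotes were grown at 28 °C in BHI-tryptose with 5% FBS. Stationary-phase parasites are inoculated at 8 × 10⁶ cells/mL into medium containing increasing drug concentrations from DMSO stock (final DMSO ≤0.4%; vehicle control). Growth is followed by A600. ID50 is the concentration that halves the day-5 absorbance ratio relative to control.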

[8] = system: Saccharomyces cerevisiae; test: Antifungal activity against Saccharomyces cerevisiae ATCC 9763 after 48 hrs; assay type: functional; conditions: ATCC 9763, 48 h
Outline: (§4)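 CLSI M27-A2 broth microdilution in RPMI 1640 buffered to pH 7.0 with MOPS. Inoculum is 10³ CFU/mL from Sabouraud-grown yeasts. Compound is two-fold serially diluted, final DMSO ≤1%. Incubated at 35 °C in a moist, dark chamber and read visually at 48 h. MIC is the lowest concentration giving total growth inhibition.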

[9] = system: Cryptococcus neoformans; test: Antifungal activity against Cryptococcus neoformans ATCC 32264 after 48 hrs; assay type: functional; outline: as §4
[10] = system: Trichophyton rubrum; test: Antifungal activity against Trichophyton rubrum C 113 after 48 hrs; assay type: functional; conditions: C 113, 48 h; outline: as §2
[11] = system: Nannizzia gypsea; test: Antifungal activity against Microsporum gypseum C 115 after 48 hrs; assay type: functional; conditions: C 115, 48 h; outline: as §2
[12] = system: Trypanosoma cruzi; test: Antitrypanosomal activity against Trypanosoma cruzi Tulahuen 2; assay type: functional; conditions: read-out: ID50 (the source's name); outline: as §3
[13] = system: Candida tropicalis; test: Antifungal activity against Candida tropicalis C 131 2000 after 48 hrs; assay type: functional; outline: as §4
[14] = system: Candida albicans; test: Antifungal activity against Candida albicans ATCC 10231 after 48 hrs; assay type: functional; conditions: ATCC 10231, 48 h; outline: as §4
[15] = system: Trypanosoma cruzi; test: Antitrypanosomal activity against Trypanosoma cruzi Tulahuen 2 at 25 uM; assay type: functional
Outline: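 Tulahuen 2 epimastigotes (8 × 10⁶ cells/mL, 28 °C, BHI-tryptose with 5% FBS) were exposed to a single drug concentration, with final DMSO ≤0.4% and a vehicle control. Percent growth inhibition = {1 − [(Ap − A0p)/(Ac − A0c)]} × 100, using A600 of drug and control cultures at day 0 and day 5.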

[16] = Cryptococcus neoformans, ATCC 32264, 48 h, read-out: MIC
[17] = Candida tropicalis, C 131 2000, 48 h, read-out: MIC

For `COc1nn(CCOCCN2CCN(C/C=C/c3ccccc3)CC2)c2ccc([N+](=O)[O-])cc12`, the MIC [1] was over 250 µg/mL, the MFC [2] was 125 µg/mL (≈ 268 µM) and the MIC [2] was 62.5 µg/mL (≈ 134 µM). For the same compound, the MIC [3] was over 250 µg/mL, the MIC [4] was over 250 µg/mL and the CC50 at 48 h [5] was under 100 µM. It also gave a selectivity ratio [6] of under 26.3, an IC50 [7] of 7.9 µM and an MFC [8] of 62.5 µg/mL (≈ 134 µM). For the same compound, the MIC [8] was 62.5 µg/mL (≈ 134 µM), the MFC ([9]; Cryptococcus neoformans, ATCC 32264, 48 h) was 62.5 µg/mL (≈ 134 µM) and the MIC [9, 16] was 62.5 µg/mL (≈ 134 µM). It also gave an MFC [10] of 125 µg/mL (≈ 268 µM), an MIC [10] of 62.5 µg/mL (≈ 134 µM) and an MFC [11] of 125 µg/mL (≈ 268 µM). The MIC [11] was 62.5 µg/mL (≈ 134 µM), the IC50 [12] was 3.8 µM and the MIC [13] was 125 µg/mL (≈ 268 µM). The MIC [13, 17] was 125 µg/mL (≈ 268 µM), the MFC [14] was 125 µg/mL (≈ 268 µM) and the MIC [14] was 125 µg/mL (≈ 268 µM).
Compound `N#Cc1c2ccccc2[n+]([O-])n1C/C=C/c1ccccc1` has an MIC [1] of over 250 µg/mL, an inhibition at 25 µM [15] of 28% and an MFC [2] of 125 µg/mL (≈ 454 µM). The MIC [2] was 62.5 µg/mL (≈ 227 µM), the MIC [3] was over 250 µg/mL and the MIC [4] was over 250 µg/mL. For the same compound, the MIC [8] was over 250 µg/mL, the MIC [9, 16] was over 250 µg/mL and the MFC [10] was 125 µg/mL (≈ 454 µM). It also gave an MIC [10] of 62.5 µg/mL (≈ 227 µM), an MFC [11] of 125 µg/mL (≈ 454 µM) and an MIC [11] of 62.5 µg/mL (≈ 227 µM). For the same compound, the MIC [13, 17] was over 250 µg/mL and the MIC [14] was over 250 µg/mL.
For `O=[N+]([O-])c1ccc2c(c1)c(OCc1ccccc1)nn2CCCCCN1CCN(C/C=C/c2ccccc2)CC1`, the MIC [1] was over 250 µg/mL, the MFC [2] was 125 µg/mL (≈ 232 µM) and the MIC [2] was 62.5 µg/mL (≈ 116 µM). For the same compound, the MIC [3] was over 250 µg/mL, the MIC [4] was over 250 µg/mL and the CC50 at 48 h [5] was under 100 µM. For the same compound, the selectivity ratio [6] was under 9.4, the IC50 [7] was 4.5 µM and the MIC [8] was over 250 µg/mL. For the same compound, the MIC [9] was 62.5 µg/mL and 31.2 µg/mL, the MFC [10] was 125 µg/mL (≈ 232 µM) and the MIC [10] was 62.5 µg/mL (≈ 116 µM). It also gave an MFC [11] of 125 µg/mL (≈ 232 µM), an MIC [11] of 62.5 µg/mL (≈ 116 µM) and an IC50 [12] of 10.6 µM. It also gave an MIC [13, 17] of over 250 µg/mL and an MIC [14] of over 250 µg/mL.
For `CN(C/C=C/c1ccccc1)Cc1ccc2no[n+]([O-])c2c1`, the CC50 at 48 h [5] was under 100 µM, the selectivity ratio [6] was under 4.4 and the IC50 [7] was 16.9 µM. The IC50 [12] was 22.6 µM.
